Assay results reported in article PMC4400215 (Antiviral therapy, 2014).
Values after ≈ are worked out from the molar mass of the structure shown. Values joined by “and” are separate entries in the source; they are usually repeats but may differ in a detail not shown here. Identical values can stand only once. Like-named read-outs stand apart in the source and are kept apart here.

Columns and labels:
[1] = Two-compartment population PK model fitted to danoprevir plasma concentrations; format: in vivo, patients
[2] = system: HCV; conditions: 200 mg tid, multiscale model; cited from earlier work
[3] = system: HCV genotype 1; conditions: cited from earlier work
[4] = system: HCV genotype 1; format: in vivo, Hepatitis C virus; conditions: 14 days
Summary of the method: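 Reanalysed phase 1 data. Chronically infected patients were randomised 8:2 to oral test compound or placebo for 14 days, and placebo recipients were excluded. HCV RNA was measured in blood drawn at 0, 2, 4, 6, 8, 12, 16, 24, 26, 28, 30, 48 and 52 h, on days 6 and 8 pre- and post-dose, and on day 13.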

[5] = system: HCV; assay: Varying effectiveness; format: in vivo, Hepatitis C virus; conditions: VE model
Summary of the method: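 Standard viral kinetic model with constant target cells, fitted to log10 viral load only, without PK data. Effectiveness = Dose/(ED50+Dose)·(1−e^(−kt)), where Dose is the total daily amount. Population mixed-effects fit by maximum likelihood. Per-patient effectiveness was averaged over days 0–2 and 0–14, then over each cohort. First-phase decline = −log10(1−ε).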

[6] = system: HCV; conditions: in combination with mericitabine, 14 days, no viral breakthrough; cited from earlier work
[7] = system: HCV; assay: PK/VK model fitted to HCV RNA kinetics during danoprevir monotherapy; format: in vivo, Hepatitis C virus; conditions: for minimal effectiveness: at Cmin
[8] = system: HCV; conditions: monotherapy, doses of 200 and 500 mg/day; cited from earlier work
[9] = Cohort 5: 300 mg bid, non-responder
[10] = PK/VK model, Cohort 1: 100 mg bid, TN
[11] = PK/VK model, Cohort 2: 100 mg tid, TN
[12] = PK/VK model, Cohort 3: 200 mg bid, TN
[13] = PK/VK model, Cohort 4: 200 mg tid, TN
[14] = PK/VK model, Cohort 5: 300 mg bid, non-responder
[15] = after first intake, 100 mg bid dose

CC(C)(C)OC(=O)N[C@H]1CCCCC/C=C\[C@@H]2C[C@@]2(C(=O)NS(=O)(=O)C2CC2)NC(=O)[C@@H]2C[C@@H](OC(=O)N3Cc4cccc(F)c4C3)CN2C1=O [danoprevir]
Cmax ([1]; human, plasma, oral): 2.67 to 589 ng/mL | Vd/F ([1]; human, plasma, oral): 2100 ± 360 L | k el ([1]; human, plasma, oral): 0.000283 s⁻¹ | k21 (backward rate constant between compartments) ([1]; population estimate±standard error, all cohorts): 0.81 h⁻¹ and 0.81 ± 0.17 h⁻¹ | Tlag (post-dose lag-time) ([1]; population estimate±standard error, all cohorts, oral): 0.50 h and 0.50 ± 0.057 h | Tk0 (time over which danoprevir is absorbed) ([1]; population estimate±standard error, all cohorts, zero-order absorption): 0.58 h and 0.58 ± 0.13 h | effectiveness in blocking intracellular replication [2]: 99.2% | enhancement of viral RNA degradation [2]: about 5 fold | mean effectiveness on viral secretion [2]: 56% | cure rates ([3]; genotype 1, with IFN and ribavirin, boosted with ritonavir): up to 93% | cure rates ([3]; patients infected with genotype 1, in combination with IFN and ribavirin): up to 85% | Total viral decline (median) ([4]; Cohort 1: 100 mg bid, treatment-naïve): 2.0 Log10 IU/mL | Total viral decline (median) ([4]; Cohort 2: 100 mg tid, TN): 2.7 Log10 IU/mL | Total viral decline (median) ([4]; Cohort 4: 200 mg tid, TN): 3.9 Log10 IU/mL | Total viral decline (median) [4, 9]: 2.7 Log10 IU/mL | Average effectiveness over the first 2 days of dosing ε2 ([5]; Cohort 1: 100 mg bid, TN): 0.973 | Average effectiveness over the full 14-day dosing period ε14 ([5]; Cohort 1: 100 mg bid, TN): 0.976 | Predicted first-phase log decline, i.e. −log10(1−ε2) ([5]; Cohort 1: 100 mg bid, TN): 1.57 log10 | Average effectiveness over the first 2 days of dosing ε2 ([5]; Cohort 2: 100 mg tid, TN): 0.982 | Average effectiveness over the full 14-day dosing period ε14 ([5]; Cohort 2: 100 mg tid, TN): 0.984 | Predicted first-phase log decline, i.e. −log10(1−ε2) ([5]; Cohort 2: 100 mg tid, TN): 1.74 log10 | Average effectiveness over the first 2 days of dosing ε2 ([5]; Cohort 3: 200 mg bid, TN): 0.985 | Average effectiveness over the full 14-day dosing period ε14 ([5]; Cohort 3: 200 mg bid, TN): 0.988 | Predicted first-phase log decline, i.e. −log10(1−ε2) ([5]; Cohort 3: 200 mg bid, TN): 1.82 log10 | Average effectiveness over the first 2 days of dosing ε2 ([5]; Cohort 4: 200 mg tid, TN): 0.990 | Average effectiveness over the full 14-day dosing period ε14 ([5]; Cohort 4: 200 mg tid, TN): 0.992 | Predicted first-phase log decline, i.e. −log10(1−ε2) ([5]; Cohort 4: 200 mg tid, TN): 2.00 log10 | Average effectiveness over the first 2 days of dosing ε2 [5, 9]: 0.990 | Average effectiveness over the full 14-day dosing period ε14 [5, 9]: 0.992 | Predicted first-phase log decline, i.e. −log10(1−ε2) [5, 9]: 2.00 log10 | ED50 (daily dose leading to 50% of the maximal effectiveness) ([5]; estimate±standard error): 4.85 ± 1.4 mg/day | k (rate constant for effectiveness increase) ([5]; estimate±standard error): 29.1 ± 13.0 day⁻¹ and 29.1 ± 13 day⁻¹ | δ (loss rate of infected cells) ([5]; estimate±standard error): 0.184 ± 0.03 day⁻¹ | final population effectiveness ([5]; highest dose given to treatment-naïve patients (cohort 4)): 0.992 | final population effectiveness ([5]; lowest dose (cohort 1)): 0.976 | viral RNA decline [6]: 5 logs | final effectiveness in blocking viral production ([7]; 200 mg tid): 99.4% | Average effectiveness over the first 2 days of dosing ε2 [7, 10]: 0.946 | Average effectiveness over the full 14-day dosing period ε14 [7, 10]: 0.95 and 0.953 | Predicted first-phase log decline, i.e. −log10(1−ε2) [7, 10]: 1.27 log10 | Average effectiveness over the first 2 days of dosing ε2 [7, 11]: 0.981 | Average effectiveness over the full 14-day dosing period ε14 [7, 11]: 0.990 | Predicted first-phase log decline, i.e. −log10(1−ε2) [7, 11]: 1.72 log10 | Average effectiveness over the first 2 days of dosing ε2 [7, 12]: 0.966 | Average effectiveness over the full 14-day dosing period ε14 [7, 12]: 0.974 | Predicted first-phase log decline, i.e. −log10(1−ε2) [7, 12]: 1.47 log10 | Average effectiveness over the first 2 days of dosing ε2 [7, 13]: 0.985 | Average effectiveness over the full 14-day dosing period ε14 [7, 13]: 0.994 | Predicted first-phase log decline, i.e. −log10(1−ε2) [7, 13]: 1.83 log10 | Average effectiveness over the first 2 days of dosing ε2 [7, 14]: 0.974 | Average effectiveness over the full 14-day dosing period ε14 [7, 14]: 0.982 | Predicted first-phase log decline, i.e. −log10(1−ε2) [7, 14]: 1.58 log10 | minimal effectiveness ([7]; PK/VK model, cohort 1 (lowest dose)): 0.706 | minimal effectiveness ([7]; PK/VK model, cohort 4 (highest dose)): 0.877 | EC50 (plasma concentration at which effectiveness is 0.5 times its maximum) ([7]; PK/VK model, in vivo, h=1, population estimate±standard error): 0.0082 ± 0.0024 ng/mL (≈ 0.0112 nM) | δ (loss rate of infected cells, slope of second phase decline) ([7]; PK/VK model, population estimate±standard error, all cohorts): 0.18 day⁻¹ and 0.18 ± 0.024 day⁻¹ | time to reach 95% of final effectiveness [7, 15]: ≤ 30 min | time to reach 99% of final effectiveness [7, 15]: ≤ 36 min | patients showing a rapid second phase (δ > 0.3 d^−1) ([7]; all cohorts): 30% | time to reach 99% of the final effectiveness ([7]; model prediction, all doses): less than 1 hr

COc1ccc2c(O[C@@H]3C[C@H]4C(=O)N[C@]5(C(=O)O)C[C@H]5/C=C\CCCCC[C@H](NC(=O)OC5CCCC5)C(=O)N4C3)cc(-c3csc(NC(C)C)n3)nc2c1 [ciluprevir]
δ (second phase decline) [8]: 0.22 to 0.36 day⁻¹
